Data as given in ChEMBL document CHEMBL6083194, “Discovery and evaluation of 3-(2-isocyanobenzyl)-1H-indole derivatives as potential quorum sensing inhibitors for the control of Pseudomonas aeruginosa infections in vitro” (RSC Med Chem, 2024).
The source made the active and inactive calls. The rule behind the calls is not given here.

Assays:
Pseudomonas aeruginosa [1] = assay: Downregulation of sodB gene expression in Pseudomonas aeruginosa PAO1 assessed as fold decrease at 25 ug/ml by RT-qPCR analysis; format: functional; details: dose 25.0 µg/ml
Pseudomonas aeruginosa [2] = assay: Downregulation of sucD gene expression in Pseudomonas aeruginosa PAO1 assessed as fold decrease at 25 ug/ml by RT-qPCR analysis; format: functional; details: dose 25 µg/ml
Pseudomonas aeruginosa [3] = assay: Downregulation of rhlR gene expression in Pseudomonas aeruginosa PAO1 assessed as fold decrease at 25 ug/ml by RT-qPCR analysis; format: functional; details: dose 25 µg/ml
Pseudomonas aeruginosa [4] = assay: Downregulation of lasI gene expression in Pseudomonas aeruginosa PAO1 assessed as fold decrease at 25 ug/ml by RT-qPCR analysis; format: functional; details: dose 25 µg/ml
Pseudomonas aeruginosa [5] = assay: Downregulation of lasR gene expression in Pseudomonas aeruginosa PAO1 assessed as fold decrease at 25 ug/ml by RT-qPCR analysis; format: functional; details: dose 25 µg/ml
Pseudomonas aeruginosa [6] = assay: Inhibition of biofilm formation in Pseudomonas aeruginosa PAO1 at 1/2 times MIC incubated for 24 hrs crystal violet staining based SEM assay; format: functional
Pseudomonas aeruginosa [7] = assay: Inhibition of pyocyanin production in Pseudomonas aeruginosa PAO1 at 1/2 time MIC incubated for 18 hrs; format: functional
Summary of the method: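 Overnight PAO1 in LB diluted to OD600 = 0.05, subcultured 5–7 h to mid-log, rediluted to OD600 = 0.05. 5 mL with compound grown 18 h at 37 °C, 200 rpm. Supernatant extracted with 3 mL chloroform, back-extracted into 0.2 M HCl, absorbance at 520 nm.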

Pseudomonas aeruginosa [8] = assay: Inhibition of rhamnolipid production in Pseudomonas aeruginosa PAO1 at 1/2 to 1/4 times MIC by orcinol method; format: functional, organism-based
Summary of the method: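 Overnight PAO1 diluted 1:100 into LB with compound, 37 °C, 180 rpm; DMSO control. Supernatant (100 μL) mixed with 900 μL 0.19% orcinol in 53% H2SO4, heated 30 min at 80 °C, cooled, read at 421 nm.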

[9] = Inhibition of quorum sensing system in Pseudomonas aeruginosa PAO1 assessed as reduction in C4-HSL level at 6.25 to 25 ug/ml incubated for 24 hrs by LC-MS/MS method; details: dose 6.25-25 µg/ml
[10] = Inhibition of quorum sensing system in Pseudomonas aeruginosa PAO1 assessed as reduction in C4-HSL level at 25 ug/ml incubated for 24 hrs by LC-MS/MS method; details: dose 25.0 µg/ml
[11] = Inhibition of quorum sensing system in Pseudomonas aeruginosa PAO1 assessed as reduction in C4-HSL level at 12.5 ug/ml incubated for 24 hrs by LC-MS/MS method; details: dose 12.5 µg/ml
[12] = Inhibition of quorum sensing system in Pseudomonas aeruginosa PAO1 assessed as reduction in 3-oxo-C12-HSL level at 50 ug/ml incubated for 24 hrs by LC-MS/MS method; details: dose 50.0 µg/ml
[13] = Inhibition of quorum sensing system in Pseudomonas aeruginosa PAO1 assessed as reduction in 3-oxo-C12-HSL level at 25 ug/ml incubated for 24 hrs by LC-MS/MS method; details: dose 25.0 µg/ml
[14] = Inhibition of quorum sensing system in Pseudomonas aeruginosa PAO1 assessed as reduction in 3-oxo-C12-HSL level at 12.5 ug/ml incubated for 24 hrs by LC-MS/MS method; details: dose 12.5 µg/ml
Pseudomonas aeruginosa [15] = assay: Inhibition of biofilm formation in Pseudomonas aeruginosa PAO1 at 6.25 ug/ml incubated for 24 hrs crystal violet staining based assay; format: functional
Summary of the method: (§1)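 PAO1 grown statically for 24 h in LB ± compound in 24-well plates. Planktonic cells removed; attached cells stained with 0.05% crystal violet, rinsed, dissolved in 95% ethanol, read at OD570. DMSO negative, resveratrol positive control; SD from three independent experiments.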

Pseudomonas aeruginosa [16] = assay: Inhibition of biofilm formation in Pseudomonas aeruginosa PAO1 at 12.5 ug/ml incubated for 24 hrs crystal violet staining based assay; format: functional; summary of the method: as §1
Pseudomonas aeruginosa [17] = assay: Inhibition of biofilm formation in Pseudomonas aeruginosa PAO1 at 25 ug/ml incubated for 24 hrs crystal violet staining based assay; format: functional; summary of the method: as §1
Pseudomonas aeruginosa [18] = assay: Inhibition of biofilm formation in Pseudomonas aeruginosa PAO1 assessed as reduction in biofilm by measuring scattered appearance at 25 ug/ml incubated for 24 hrs by scanning electron microscopic assay; format: functional, organism-based; details: dose 25.0 µg/ml
Summary of the method: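 PAO1 biofilms on coverslips treated with compound at 6.25, 12.5 or 25 μg mL−1 or DMSO. Coverslips PBS-washed, fixed in 2.5% glutaraldehyde, ethanol-dehydrated, freeze-dried, gold-coated and imaged by SEM.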

Pseudomonas aeruginosa [19] = assay: Induction of biofilm eradication in Pseudomonas aeruginosa PAO1 at 12.5 ug/ml by crystal violet staining based assay; format: functional; details: dose 12.5 µg/ml
Summary of the method: (§2)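 PAO1 biofilms grown overnight at 37 °C in LB in 24-well plates, washed with PBS, then fresh LB with compound added and grown overnight again. Washed, methanol-fixed, crystal violet stained, ethanol solubilised, read at OD570. DMSO negative, resveratrol positive control.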

Pseudomonas aeruginosa [20] = assay: Induction of biofilm eradication in Pseudomonas aeruginosa PAO1 at 25 ug/ml by crystal violet staining based assay; format: functional; details: dose 25 µg/ml; summary of the method: as §2
Pseudomonas aeruginosa [21] = assay: Anti-virulence effect in Pseudomonas aeruginosa PAO1 assessed as inhibition of pyocyanin production; format: functional, organism-based
Summary of the method: (§3)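 Overnight PAO1 culture in LB at 37 °C, diluted to OD600 0.05 and subcultured 5–7 h to mid-log phase, then re-diluted to OD600 0.05. Grown 18 h at 37 °C and 200 rpm with compound (6.25, 12.5, 25 μg mL−1) or DMSO. Supernatant extracted into chloroform, back-extracted into 0.2 M HCl, read at 520 nm.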

Pseudomonas aeruginosa [22] = assay: Anti-virulence effect in Pseudomonas aeruginosa PAO1 assessed as inhibition of pyocyanin production at 12.5 ug/ml; format: functional; parameters: scale not given: the % may be the effect or the level left; details: dose 12.5 µg/ml; summary of the method: as §3
Pseudomonas aeruginosa [23] = assay: Anti-virulence effect in Pseudomonas aeruginosa PAO1 assessed as inhibition of pyocyanin production at 6.25 ug/ml; format: functional; parameters: scale not given: the % may be the effect or the level left; details: dose 6.25 µg/ml; summary of the method: as §3
Pseudomonas aeruginosa [24] = assay: Anti-virulence effect in Pseudomonas aeruginosa PAO1 assessed as inhibition of EPS production at 25 ug/ml; format: functional; parameters: scale not given: the % may be the effect or the level left; details: dose 25 µg/ml
Summary of the method: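 PAO1 grown with compound (6.25–25 μg mL−1) in 24-well plates for 24 h at 37 °C and 180 rpm; DMSO and RSV (25 μg mL−1) as controls. Biofilms washed with water, then treated with 0.9% NaCl, 5% phenol and 0.2% hydrazine sulfate. Held 1 h in the dark, read at OD490. Three independent experiments.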

Pseudomonas aeruginosa [25] = assay: Downregulation of PA5439 gene expression in Pseudomonas aeruginosa PAO1 assessed as fold decrease at 25 ug/ml by RT-qPCR analysis; format: functional; details: dose 25 µg/ml
HEK-293T = assay: Cytotoxicity against human HEK293T cells by CCK8 assay; format: functional, cell-based
Summary of the method: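 HEK293T cell viability by CCK-8; IC50 determined.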

Erythrocyte = assay: Cytotoxicity against mouse RBC at 100 to 1024 ug/ml; format: toxicity, cell-based; details: dose 100-1024 µg/ml
[26] = Cytotoxicity against MEF at 100 to 1024 ug/ml; format: toxicity, cell-based; details: mouse, dose 100-1024 µg/ml

SMILES: Cc1cccc(C#N)c1Cc1c[nH]c2ccccc12
- fold change (FC) (Pseudomonas aeruginosa [1]): 1.82
- fold change (FC) (Pseudomonas aeruginosa [2]): 5.65
- fold change (FC) (Pseudomonas aeruginosa [3]): 9.71
- fold change (FC) (Pseudomonas aeruginosa [4]): 5
- fold change (FC) (Pseudomonas aeruginosa [5]): 4.42
- inhibition (INH) (Pseudomonas aeruginosa [6]): 52%
- inhibition (INH) (Pseudomonas aeruginosa [7]): 64%
- inhibition (Pseudomonas aeruginosa [8]): Active
- inhibition [9]: Active
- inhibition [10]: 51%
- inhibition [11]: 61%
- inhibition [12]: 41%
- inhibition [13]: 60%
- inhibition [14]: 72%
- inhibition at 6.25 µg/mL (Pseudomonas aeruginosa [15]): 32%
- inhibition at 12.5 µg/mL (Pseudomonas aeruginosa [16]): 53%
- inhibition at 25 µg/mL (Pseudomonas aeruginosa [17]): 70%
- inhibition (Pseudomonas aeruginosa [18]): Active
- Activity (Pseudomonas aeruginosa [19]): 50%
- Activity (Pseudomonas aeruginosa [20]): 57%
- Activity (Pseudomonas aeruginosa [21]): Dose-dependent-effect
- Activity (Pseudomonas aeruginosa [22]): 57%
- Activity (Pseudomonas aeruginosa [23]): 41%
- Activity (Pseudomonas aeruginosa [24]): 37%
- fold change (FC) (Pseudomonas aeruginosa [25]): 10.87
- IC50 (HEK-293T): 59 µM
- Activity (Erythrocyte): Toxic
- Activity [26]: Toxic
